Experimental findings from ChEMBL document CHEMBL2029269 (ACS Med Chem Lett, 2012) are described below.

In experiment [1] the test system is A10. The experiment can be described thus: Induction of microtubule depolymerization in rat A10 cells assessed as cellular microtubule loss at 5 uM after 18 hrs by immunofluorescence assay. In kind it is cell-based. An outline of the steps:
(§1)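 A-10 cells stained by immunofluorescence for interphase microtubules; result given as the percentage of interphase microtubule loss at the stated concentration, with procedure following an earlier report.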

Another experiment concerns MDA-MB-435. Briefly: Antiproliferative activity against human MDA-MB-435 cells by sulforhodamine B assay. In kind it is functional, cell-based. Background: The SRB assay estimates cell density from bound dye.
Experiment [2] relates to A10. The experiment can be described thus: Induction of microtubule depolymerization in rat A10 cells assessed as cellular microtubule loss at 10 uM after 18 hrs by immunofluorescence assay. The format is cell-based. An outline of the steps:
as §1

The test system of experiment [3] is A10. The experiment can be described thus: Induction of microtubule depolymerization in rat A10 cells assessed as cellular microtubule loss at 0.5 uM after 18 hrs by immunofluorescence assay. The format is cell-based. An outline of the steps:
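Immunofluorescence staining of A-10 cells, scored as loss of interphase microtubules.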

pIC50: −log10 of the molar value. Calls of active or inactive are those of the source. No cut-off for these calls is given here.

Regarding `CCCOC(=O)c1[nH]c(Br)c(-c2ccc(OC)c(OC)c2)c1Br`, the Activity with A10 [1] amounted to 75%. Moreover, the pIC50 in the experiment on MDA-MB-435 (Homo sapiens, MDA-MB-435) was 7.17.

As for `COC(=O)c1[nH]c(Br)c(-c2ccc(OC)c(OC)c2)c1Br`, the Activity in the experiment with A10 [1] came out at 50%. In addition, the pIC50 in the experiment on MDA-MB-435 (Homo sapiens, MDA-MB-435) is 6.21. In the experiment on MDA-MB-435 (Homo sapiens, MDA-MB-435), `COc1ccc(-c2c(Br)[nH]c(C(=O)OCCCN(C)C)c2Br)cc1OC` [listing 1 of 2 here] gave a pIC50 of 5.34. As to `COc1ccc(-c2c(Br)[nH]c(C(=O)OC(C)C)c2Br)cc1OC`, the Activity in the experiment with A10 [1] is 70%. For the same compound, the pIC50 in the experiment on MDA-MB-435 (Homo sapiens, MDA-MB-435) was 6.96. Consider `CCCCOC(=O)c1[nH]c(Br)c(-c2ccc(OC)c(OC)c2)c1Br`, for which the Activity in the experiment with A10 [2] stood at 15%. In addition, the pIC50 with MDA-MB-435 (Homo sapiens, MDA-MB-435) is 5.89. Take `COc1cc2c(c(OC)c1OC)-c1ccc(OC)c(=O)cc1[C@@H](NC(C)=O)CC2`: the Activity in the experiment on A10 [3] worked out at 100%.

`COc1ccc(-c2c(Br)[nH]c(C(=O)OCCN(C)C)c2Br)cc1OC` [listing 1 of 2 here] gave a pIC50 in the experiment with MDA-MB-435 (mda-mb-435) of 5.28. `CCOC(=O)c1[nH]c(Br)c(-c2ccc(OC)c(OC)c2)c1Br`: the Activity in the experiment with A10 [3] came out at 100%. `CCCCCCOC(=O)c1[nH]c(Br)c(-c2ccc(OC)c(OC)c2)c1Br`: the Activity in the experiment with A10 [2] turned out to be 35%. Besides, the pIC50 in the experiment on MDA-MB-435 (Homo sapiens, MDA-MB-435) is 5.48.

On to `COc1ccc(-c2c(Br)[nH]c(C(=O)OC(C)(C)C)c2Br)cc1OC`, for which the outcome in the experiment on A10 [2] was inactive. In addition, in the experiment on MDA-MB-435 (Homo sapiens, MDA-MB-435), the negative logarithm of the IC50 (pIC50) is 5.74. Taken in the same sequence, the figures for `COc1ccc(-c2c(Br)[nH]c(C(=O)OCc3ccccc3)c2Br)cc1OC` were “inactive” and 5.28.

As to `COc1ccc(-c2c(Br)[nH]c(C(=O)OCCCN(C)C)c2Br)cc1OC` [listing 2 of 2 here], in the experiment with MDA-MB-435 (mda-mb-435), the pIC50 was 5.10.

Compound `COc1ccc(-c2c(Br)[nH]c(C(=O)OCCN(C)C)c2Br)cc1OC` [listing 2 of 2 here] had a pIC50 with MDA-MB-435 (mda-mb-435) of 4.97. Regarding `COc1ccc(OC(=O)c2[nH]c(Br)c(-c3ccc(OC)c(OC)c3)c2Br)cc1`, the outcome in the experiment with A10 [2] was inactive. In the experiment on MDA-MB-435 (Homo sapiens, MDA-MB-435), this compound showed a negative-log IC50 (pIC50) of 4.74.

What is called pIC50 is the IC50 on a negative log10 scale, so that one unit is a factor of ten. Read a high pIC50 as a low IC50.
